Data from ChEMBL document CHEMBL1134365, “Synthesis and Src kinase inhibitory activity of a series of 4-phenylamino-3-quinolinecarbonitriles” (J Med Chem, 2001).

The compounds below were run against T1, Proto-oncogene tyrosine-protein kinase Src (Homo sapiens, UniProt P12931) (assay: Inhibition of Src Kinase at 0.1 mM ATP).
Procedure, shortened: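 Compound is preincubated 10 min at 30 °C, then the reaction is started with ATP (100 μM final) and run 1 h at 30 °C. It is stopped with EDTA and read by ELISA for tyrosine phosphorylation. Compounds are run in duplicate; values are the mean of at least two determinations.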

T1 sequence (P12931 2-536 limits assumed): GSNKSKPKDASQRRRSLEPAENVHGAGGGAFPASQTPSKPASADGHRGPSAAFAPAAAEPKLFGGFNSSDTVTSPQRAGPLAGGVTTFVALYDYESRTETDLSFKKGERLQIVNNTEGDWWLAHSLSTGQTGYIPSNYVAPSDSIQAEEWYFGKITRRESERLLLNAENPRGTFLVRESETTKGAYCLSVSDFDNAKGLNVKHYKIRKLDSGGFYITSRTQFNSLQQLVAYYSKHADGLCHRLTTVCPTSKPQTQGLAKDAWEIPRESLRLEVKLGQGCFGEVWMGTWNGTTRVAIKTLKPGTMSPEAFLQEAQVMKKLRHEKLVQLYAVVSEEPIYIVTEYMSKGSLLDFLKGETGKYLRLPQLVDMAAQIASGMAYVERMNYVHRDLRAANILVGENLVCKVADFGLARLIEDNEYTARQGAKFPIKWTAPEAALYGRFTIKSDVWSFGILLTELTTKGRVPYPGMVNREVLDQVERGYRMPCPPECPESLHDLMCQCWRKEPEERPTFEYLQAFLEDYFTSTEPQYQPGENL

Row | SMILES | IC50 [nM]
1 | COc1cc2ncc(C#N)c(Nc3ccc(Cl)cc3Cl)c2cc1OC | 23

Each compound was assayed against T1, Proto-oncogene tyrosine-protein kinase Src (assay: Inhibition of Src Kinase at 1 mM ATP).
Procedure, shortened: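 Src ELISA kinase assay with Src (3 units/reaction) and cdc2 substrate peptide in Tris-HCl pH 7.5 buffer with MgCl₂, EGTA and vanadate. After a 10 min, 30 °C preincubation with compound, the reaction is started with ATP raised to 1 mM and run 1 h at 30 °C. It is stopped with EDTA and phosphotyrosine is detected by ELISA.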

Row | SMILES | IC50 [nM]
2 | COc1cc2ncc(C#N)c(Nc3ccc(Cl)cc3Cl)c2cc1OC | 130

These compounds were tested against T1, Proto-oncogene tyrosine-protein kinase Src (assay: Inhibition of Src Kinase at 5 mM ATP).
Procedure, shortened: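 Same Src ELISA format: enzyme at 3 units/reaction, cdc2 peptide substrate, Tris-HCl pH 7.5/MgCl₂/EGTA/Na₃VO₄ buffer, and 10 min compound preincubation at 30 °C. ATP is raised to 5 mM to start the reaction, which runs 1 h at 30 °C. It is quenched with EDTA and phosphorylation is read by ELISA.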

Row | SMILES | IC50 [nM]
3 | COc1cc2ncc(C#N)c(Nc3ccc(Cl)cc3Cl)c2cc1OC | 270

Each compound was assayed against T1, Proto-oncogene tyrosine-protein kinase Src (assay: Inhibitory activity against human c-Src Kinase was measured using ELISA assay).
Procedure, shortened: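 Src (3 units/reaction) and cdc2 substrate peptide were preincubated with compound for 10 min at 30 °C in 50 mM Tris-HCl pH 7.5, 10 mM MgCl2, 0.1 mM EGTA and 0.5 mM Na3VO4. ATP was added to 100 μM final, the reaction ran 1 h at 30 °C, and EDTA stopped it. Phosphotyrosine was read by ELISA kit.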

Row | SMILES | IC50 [nM]
4 | COc1cc2c(Nc3ccc(Cl)cc3Cl)c(C#N)cnc2cc1OCCCN1CCN(C)CC1 | 8.7
5 | COc1cccc2ncc(C#N)c(Nc3ccc(Cl)cc3Cl)c12 | 1200
6 | COc1cc2ncc(C#N)c(Sc3ccc(Cl)cc3Cl)c2cc1OC | 2200
7 | COc1cc2ncnc(Nc3ccc(Cl)cc3Cl)c2cc1OC | 250
8 | COc1cc2c(Nc3ccc(Cl)cc3Cl)c(C#N)cnc2cc1OCCCN1CCC(O)CC1 | 3.5
9 | COc1cc2ncc(C#N)c(Nc3ccc(Cl)cc3Cl)c2cc1OCCCN1CCOCC1 | 220
10 | CCCCOc1cc2ncc(C#N)c(Nc3ccc(Cl)cc3Cl)c2cc1OCCCC | 160
11 | COc1cc2ncc(C=O)c(Nc3ccc(Cl)cc3Cl)c2cc1OC | 250
12 | COc1cc2nccc(Nc3ccc(Cl)cc3Cl)c2cc1OC | 84
13 | COc1ccc2c(Nc3ccc(Cl)cc3Cl)c(C#N)cnc2c1 | 200
14 | COc1cc2ncc(C#N)c(Nc3ccc(Cl)cc3)c2cc1OC | 53
15 | N#Cc1cnc2cc(OCCCN3CCOCC3)c(OCCCN3CCOCC3)cc2c1Nc1ccc(Cl)cc1Cl | 19
16 | CCOc1cc2ncc(C#N)c(Nc3ccc(Cl)cc3Cl)c2cc1OCC | 11
17 | COc1cc2c(Nc3ccc(Cl)cc3Cl)c(C#N)cnc2cc1OCCCN1CCOCC1 | 3.8
18 | COc1cc2ncc(C#N)c(Nc3cc(Cl)cc(Cl)c3)c2cc1OC | 1100
19 | COc1ccc2ncc(C#N)c(Nc3ccc(Cl)cc3Cl)c2c1 | 320

Next, values leading:

Row | IC50 [nM] | SMILES
20 | 10 | COc1cc2ncc(C#N)c(Nc3ccc(Cl)cc3Br)c2cc1OC
21 | 95 | COc1cc2ncc(C#N)c(Nc3ccccc3Cl)c2cc1OC
22 | 6.2 | COc1cc2ncc(C#N)c(Nc3ccc(Cl)cc3I)c2cc1OC
23 | 90 | COc1cc2ncc(C#N)c(Nc3cccc(Cl)c3Cl)c2cc1OC
24 | 61 | COc1cc2ncc(C#N)c(Nc3c(Cl)cccc3Cl)c2cc1OC
25 | 40 | COc1cc2ncc(C#N)c(Nc3cc(Cl)ccc3Cl)c2cc1OC
26 | 15 | COc1cc2ncc(C#N)c(Nc3ccc(Br)cc3Cl)c2cc1OC
27 | 30 | COc1cc2ncc(C#N)c(Nc3ccc(Cl)cc3Cl)c2cc1OC
28 | 53 | COc1cc2ncc(C#N)c(Nc3ccc(Cl)cc3F)c2cc1OC
29 | 95 | COc1cc2ncc(C#N)c(Nc3ccc(I)cc3Cl)c2cc1OC
30 | 57 | COc1cc2ncc(C#N)c(Nc3ccc(Cl)c(Cl)c3)c2cc1OC

What follows are compounds tested against T1, Proto-oncogene tyrosine-protein kinase Src (assay: Inhibition of Src Kinase at 1 uM).

Row | SMILES | inhibition [%]
31 | N#Cc1cnc2cc(O)c(O)cc2c1Nc1ccc(Cl)cc1Cl | < 20
32 | COc1cc2ncc(C(N)=O)c(Nc3ccc(Cl)cc3Cl)c2cc1OC | < 20
33 | COc1cc2ncc(C#N)c(Oc3ccc(Cl)cc3Cl)c2cc1OC | 37
34 | COc1cc(OC)c2c(Nc3ccc(Cl)cc3Cl)c(C#N)cnc2c1 | 52
35 | CCOC(=O)c1cnc2cc(OC)c(OC)cc2c1Nc1ccc(Cl)cc1Cl | < 20
36 | COc1cc2/c(=N/c3ccc(Cl)cc3Cl)c(C#N)cn(C)c2cc1OC | < 20
37 | COc1cc2ncc(CO)c(Nc3ccc(Cl)cc3Cl)c2cc1OC | < 20
38 | N#Cc1cnc2ccccc2c1Nc1ccc(Cl)cc1Cl | < 20
39 | COc1cc2ncc(C(=O)O)c(Nc3ccc(Cl)cc3Cl)c2cc1OC | < 20
40 | COc1cccc2c(Nc3ccc(Cl)cc3Cl)c(C#N)cnc12 | < 20
41 | COc1cc2ncc(C#N)c(N(C)c3ccc(Cl)cc3Cl)c2cc1OC | 32

Continued, values first:

Row | inhibition [%] | SMILES
42 | 24 | COc1cc2ncc(C#N)c(NCc3ccc(Cl)cc3Cl)c2cc1OC
43 | < 20 | COc1cc2ncc(C#N)c(NC(=O)c3ccc(Cl)cc3Cl)c2cc1OC
